Data from ChEMBL document CHEMBL5058577, “EUbOPEN Chemogenomics Library 2 (Multiplex)” (2022).

System: U2OS
Assay: Multiplex assay against U2OS
Type: toxicity, cell-based
Conditions: human
Method in brief: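 Live cells were stained at seeding with Hoechst33342, BioTracker Green Microtubule Cytoskeleton Dye, MitoTracker Red and Annexin V Alexa Fluor 680. Following compound addition, they were imaged on a CQ1 microscope at 37°C and 5% CO2 and gated by CellPathfinder machine learning into Hoechst high-intensity objects or normal cells, with normal cells split into healthy, pyknosed or fragmented nuclei and pyknosed cells into mitotic or apoptotic. Tubulin, mitochondrial-mass and membrane-permeability phenotypes are per cents of healthy-nucleus cells.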

[1] = 12 h, 1 µM, compound concentration 1 uM, replicate 1
[2] = 12 h, 1 µM, compound concentration 1 uM, replicate 2
[3] = 12 h, 10 µM, compound concentration 10 uM, replicate 1
[4] = 12 h, 10 µM, compound concentration 10 uM, replicate 2
[5] = 24 h, 1 µM, compound concentration 1 uM, replicate 1
[6] = 24 h, 1 µM, compound concentration 1 uM, replicate 2
[7] = 24 h, 10 µM, compound concentration 10 uM, replicate 1
[8] = 24 h, 10 µM, compound concentration 10 uM, replicate 2
[9] = 48 h, 1 µM, compound concentration 1 uM, replicate 1
[10] = 48 h, 1 µM, compound concentration 1 uM, replicate 2
[11] = 48 h, 10 µM, compound concentration 10 uM, replicate 1
[12] = 48 h, 10 µM, compound concentration 10 uM, replicate 2

SMILES: CSc1nc(NC2CCCC2)c([N+](=O)[O-])c(NC2CCCC2)n1 [GS-39783]
- Population Apoptotic (%) [1]: 82%
- Population Fragmented Nuclei (%) [1]: 25%
- Population Healthy Nuclei (%) [1]: 66%
- Population Hoechst High Intensity Objects (%) [1]: 2%
- Population Membrane Permeable-Phenotype (%) [1]: 4%
- Population Mitochondria Different-Phenotype (%) [1]: 3%
- Population Mitotic Cells (%) [1]: 17%
- Population Normal (%) [1]: 97%
- Population Pyknosed Nuclei (%) [1]: 8%
- Population Tubulin-Different-Phenotype (%) [1]: 1%
- Total Cell Count [1]: 209
- Population Apoptotic (%) [2]: 80%
- Population Fragmented Nuclei (%) [2]: 18%
- Population Healthy Nuclei (%) [2]: 76%
- Population Hoechst High Intensity Objects (%) [2]: 3%
- Population Mitochondria Different-Phenotype (%) [2]: 0%
- Population Mitotic Cells (%) [2]: 20%
- Population Normal (%) [2]: 96%
- Population Pyknosed Nuclei (%) [2]: 5%
- Total Cell Count [2]: 96
- Population Apoptotic (%) [3]: 88%
- Population Fragmented Nuclei (%) [3]: 30%
- Population Healthy Nuclei (%) [3]: 63%
- Population Hoechst High Intensity Objects (%) [3]: 3%
- Population Membrane Permeable-Phenotype (%) [3]: 9%
- Population Mitochondria Different-Phenotype (%) [3]: 5%
- Population Mitotic Cells (%) [3]: 11%
- Population Normal (%) [3]: 96%
- Population Pyknosed Nuclei (%) [3]: 5%
- Population Tubulin-Different-Phenotype (%) [3]: 4%
- Total Cell Count [3]: 322
- Population Apoptotic (%) [4]: 100%
- Population Fragmented Nuclei (%) [4]: 19%
- Population Healthy Nuclei (%) [4]: 75%
- Population Hoechst High Intensity Objects (%) [4]: 1%
- Population Mitochondria Different-Phenotype (%) [4]: 0%
- Population Mitotic Cells (%) [4]: 0%
- Population Normal (%) [4]: 98%
- Population Pyknosed Nuclei (%) [4]: 4%
- Population Tubulin-Different-Phenotype (%) [4]: 6%
- Total Cell Count [4]: 145
- Population Apoptotic (%) [5]: 87%
- Population Fragmented Nuclei (%) [5]: 22%
- Population Healthy Nuclei (%) [5]: 64%
- Population Hoechst High Intensity Objects (%) [5]: 2%
- Population Membrane Permeable-Phenotype (%) [5]: 2%
- Population Mitochondria Different-Phenotype (%) [5]: 1%
- Population Mitotic Cells (%) [5]: 12%
- Population Normal (%) [5]: 97%
- Population Pyknosed Nuclei (%) [5]: 12%
- Population Tubulin-Different-Phenotype (%) [5]: 1%
- Total Cell Count [5]: 269
- Population Apoptotic (%) [6]: 84%
- Population Fragmented Nuclei (%) [6]: 20%
- Population Healthy Nuclei (%) [6]: 68%
- Population Hoechst High Intensity Objects (%) [6]: 1%
- Population Membrane Permeable-Phenotype (%) [6]: 1%
- Population Mitotic Cells (%) [6]: 15%
- Population Normal (%) [6]: 98%
- Population Pyknosed Nuclei (%) [6]: 11%
- Population Tubulin-Different-Phenotype (%) [6]: 0%
- Total Cell Count [6]: 119
- Population Apoptotic (%) [7]: 85%
- Population Fragmented Nuclei (%) [7]: 26%
- Population Healthy Nuclei (%) [7]: 66%
- Population Hoechst High Intensity Objects (%) [7]: 2%
- Population Membrane Permeable-Phenotype (%) [7]: 6%
- Population Mitochondria Different-Phenotype (%) [7]: 6%
- Population Mitotic Cells (%) [7]: 14%
- Population Normal (%) [7]: 97%
- Population Pyknosed Nuclei (%) [7]: 6%
- Population Tubulin-Different-Phenotype (%) [7]: 4%
- Total Cell Count [7]: 341
- Population Apoptotic (%) [8]: 88%
- Population Fragmented Nuclei (%) [8]: 18%
- Population Healthy Nuclei (%) [8]: 75%
- Population Hoechst High Intensity Objects (%) [8]: 3%
- Population Membrane Permeable-Phenotype (%) [8]: 9%
- Population Mitochondria Different-Phenotype (%) [8]: 2%
- Population Mitotic Cells (%) [8]: 11%
- Population Normal (%) [8]: 96%
- Population Pyknosed Nuclei (%) [8]: 5%
- Population Tubulin-Different-Phenotype (%) [8]: 5%
- Total Cell Count [8]: 164
- Population Apoptotic (%) [9]: 88%
- Population Fragmented Nuclei (%) [9]: 18%
- Population Healthy Nuclei (%) [9]: 70%
- Population Hoechst High Intensity Objects (%) [9]: 1%
- Population Membrane Permeable-Phenotype (%) [9]: 3%
- Population Mitochondria Different-Phenotype (%) [9]: 1%
- Population Mitotic Cells (%) [9]: 11%
- Population Normal (%) [9]: 98%
- Population Pyknosed Nuclei (%) [9]: 11%
- Population Tubulin-Different-Phenotype (%) [9]: 1%
- Total Cell Count [9]: 382
- Population Apoptotic (%) [10]: 92%
- Population Fragmented Nuclei (%) [10]: 21%
- Population Healthy Nuclei (%) [10]: 71%
- Population Hoechst High Intensity Objects (%) [10]: 0%
- Population Mitotic Cells (%) [10]: 7%
- Population Normal (%) [10]: 100%
- Population Pyknosed Nuclei (%) [10]: 7%
- Population Tubulin-Different-Phenotype (%) [10]: 3%
- Total Cell Count [10]: 185
- Population Apoptotic (%) [11]: 89%
- Population Fragmented Nuclei (%) [11]: 23%
- Population Healthy Nuclei (%) [11]: 67%
- Population Hoechst High Intensity Objects (%) [11]: 2%
- Population Membrane Permeable-Phenotype (%) [11]: 5%
- Population Mitochondria Different-Phenotype (%) [11]: 1%
- Population Mitotic Cells (%) [11]: 10%
- Population Normal (%) [11]: 97%
- Population Pyknosed Nuclei (%) [11]: 8%
- Population Tubulin-Different-Phenotype (%) [11]: 2%
- Total Cell Count [11]: 462
- Population Apoptotic (%) [12]: 85%
- Population Fragmented Nuclei (%) [12]: 12%
- Population Healthy Nuclei (%) [12]: 81%
- Population Hoechst High Intensity Objects (%) [12]: 0%
- Population Membrane Permeable-Phenotype (%) [12]: 4%
- Population Mitochondria Different-Phenotype (%) [12]: 3%
- Population Mitotic Cells (%) [12]: 14%
- Population Normal (%) [12]: 99%
- Population Pyknosed Nuclei (%) [12]: 6%
- Population Tubulin-Different-Phenotype (%) [12]: 3%
- Total Cell Count [12]: 231
